Our source for the EC50, Activity and T/C values is ChEMBL document CHEMBL3227951, “Alkylating nucleosides 1. Synthesis and cytostatic activity of N-glycosyl(halomethyl)-1,2,3-triazoles. A new type of alkylating agent” (J Med Chem, 1979).

≈ marks a conversion by molar mass, not a printed value. Calls of active or inactive are those of the source. No cut-off for these calls is given here. Bounds are passed on as bounds.

One data set concerns HeLa. In words: In vitro cytostatic activity against human HeLa cells assessed as cell growth after 72 hrs by colorimetric method. The settings on record: read-out: ED50 (the source's name). The class given is functional. In short, it runs like this: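 HeLa cells at 10⁵ cells/mL in Eagle's minimal medium with 10% fetal calf serum, Leighton tubes, 37 °C. Compound added 2-3 h after attachment, suspended in sterile saline with 0.05% Tween 80 (10% of final volume). Incubated 72 h at 37 °C. Growth measured as cell protein by the Oyama-Eagle colorimetric method. 6-Mercaptopurine was the positive control. ED50 in μg/mL.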

Data set [1] deals with Mus musculus. Briefly: In vivo cytostatic activity against mouse Ehrlich carcinoma ascites allografted in ip dosed ICR swiss mouse assessed as median survival time administered qd for 9 days beginning 24 hrs after tumor implantation. Type of data set: functional, organism-based. In short, it runs like this:
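Female ICR Swiss mice (19-22 g) carrying Ehrlich ascites carcinoma, following NCI protocols 1100/1200. Compound suspended in 0.9% NaCl with 0.5% Tween 80 and given ip at 0.4 mL, once daily for 9 days starting 24 h after implantation. Groups of 6 treated and 30 control mice. 5-Fluorouracil at 20 mg/kg was the positive control. T/C = median survival of treated over control, ×100.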

The nature of data set [2]: In vivo cytostatic activity against mouse Ehrlich carcinoma ascites allografted in ICR swiss mouse assessed as median survival time at 75 mg/kg, ip administered qd for 9 days beginning 24 hrs after tumor implantation relative to control. The settings on record: route intraperitoneal. The class given is functional. The method in brief: (§1)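 Female ICR Swiss mice (19-22 g) bearing Ehrlich ascites carcinoma, per NCI protocols 1100/1200; compound suspended in 0.9% NaCl with 0.5% Tween 80, given ip at 0.4 mL once daily for 9 days from 24 h post-implant. Groups of 6 treated vs 30 controls; 5-fluorouracil 20 mg/kg/injection as positive control. T/C = treated/control median survival time as percentage.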

For another data set, the system named is P388. Briefly: In vivo cytostatic activity against mouse P388 cells allografted in mouse assessed as increase in host life span at 50 mg/kg. The class given is functional.
Data set [3] concerns Mus musculus. Briefly: Toxicity in ICR swiss mouse allografted with mouse Ehrlich carcinoma ascites assessed as change in body weight at 75 mg/kg, ip administered qd for 9 days beginning 24 hrs after tumor implantation. Type of data set: organism-based. Details: dose 75 mg/kg, route intraperitoneal. The settings on record: in vivo. The method in brief:
(§2)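 Female ICR Swiss mice (19-22 g) carrying Ehrlich ascites carcinoma. Compound suspended in 0.9% NaCl with 0.5% Tween 80 and given ip at 0.4 mL, once daily for 9 days starting 24 h after implantation. Groups of 6 treated and 30 control mice. Read-out is the weight difference in grams between treated and control animals.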

The nature of data set [4]: In vivo cytostatic activity against mouse Ehrlich carcinoma ascites allografted in ICR swiss mouse assessed as median survival time at 100 mg/kg, ip administered qd for 9 days beginning 24 hrs after tumor implantation relative to control. Type of data set: functional. The settings on record: route intraperitoneal. In short, it runs like this: as §1
The subject of data set [5] is Mus musculus. Briefly: Toxicity in ICR swiss mouse allografted with mouse Ehrlich carcinoma ascites assessed as change in body weight at 100 mg/kg, ip administered qd for 9 days beginning 24 hrs after tumor implantation. Type of data set: organism-based. Also on record: dose 100 mg/kg, route intraperitoneal. The settings on record: in vivo. In short, it runs like this: as §2

One may read the T/C as the ratio of treated to control.

On to `Sc1ncnc2nc[nH]c12` [MERCAPTOPURINE ANHYDROUS], for which, in the data set on HeLa, the EC50 is 0.1 µg/mL (≈ 0.657 µM).
Same read-out and setting: for `CC(=O)OC[C@H]1O[C@@H](n2nncc2CCl)[C@H](OC(C)=O)[C@@H](OC(C)=O)[C@@H]1OC(C)=O` the value was 25 µg/mL (≈ 55.8 µM).
With `BrCc1cn(Cc2ccccc2)nn1`, the EC50 with HeLa amounted to 2 µg/mL (≈ 7.93 µM). The result in the data set with Mus musculus [1] was inactive.
Regarding `CC(=O)OC[C@H]1O[C@@H](n2cc(CBr)nn2)[C@H](OC(C)=O)[C@@H](OC(C)=O)[C@@H]1OC(C)=O`, the EC50 with HeLa worked out at 3.5 µg/mL (≈ 7.11 µM). Also, the figures for the T/C (in data set [2]; in the data set with P388) were 145% and 163%, respectively. Besides, the outcome in the data set on Mus musculus [1] was Active. Moreover, the Activity in the data set with Mus musculus [3] is -0.5 g.
Consider `CC(=O)N[C@@H]1[C@@H](OC(C)=O)[C@H](OC(C)=O)[C@@H](COC(C)=O)O[C@H]1n1cc(CBr)nn1`, for which the EC50 with HeLa was found to be 20 µg/mL (≈ 40.7 µM).
For the compound `CC(=O)OC[C@H]1O[C@@H](n2nncc2CBr)[C@H](OC(C)=O)[C@@H](OC(C)=O)[C@@H]1OC(C)=O`, the EC50 with HeLa turned out to be 4 µg/mL (≈ 8.13 µM). Moreover, in the data set on Mus musculus [1], the result was inactive.
`CC(=O)N[C@@H]1[C@@H](OC(C)=O)[C@H](OC(C)=O)[C@@H](COC(C)=O)O[C@H]1n1nncc1CO`: in the data set with HeLa, the EC50 was greater than 100 µg/mL.
For the compound `CC(=O)OC[C@H]1O[C@@H](n2cc(CCl)nn2)[C@H](OC(C)=O)[C@@H](OC(C)=O)[C@@H]1OC(C)=O`, in the data set with HeLa, the EC50 amounted to 37 µg/mL (≈ 82.6 µM).
In the case of `ICc1cn(Cc2ccccc2)nn1`, the EC50 in the data set with HeLa turned out to be 2 µg/mL (≈ 6.69 µM). The outcome in the data set on Mus musculus [1] was inactive.
In the case of `CC(=O)N[C@@H]1[C@@H](OC(C)=O)[C@H](OC(C)=O)[C@@H](COC(C)=O)O[C@H]1n1nnc(CO)c1CO`, the EC50 in the data set on HeLa is greater than 100 µg/mL.
Same read-out and setting: under `FCc1cn(Cc2ccccc2)nn1` stands greater than 100 µg/mL; under `CC(=O)OC[C@H]1O[C@@H](n2nnc(CCl)c2CCl)[C@H](OC(C)=O)[C@@H](OC(C)=O)[C@@H]1OC(C)=O`, 6 µg/mL (≈ 12.1 µM).
In the case of `CC(=O)OC[C@H]1O[C@@H](n2nnc(CBr)c2CBr)[C@H](OC(C)=O)[C@@H](OC(C)=O)[C@@H]1OC(C)=O`, the EC50 in the data set with HeLa came out at 3 µg/mL (≈ 5.13 µM). Moreover, the outcome in the data set with Mus musculus [1] was inactive.
Turning to `CC(=O)OC[C@H]1O[C@@H](n2nnc(CO)c2CO)[C@H](OC(C)=O)[C@@H](OC(C)=O)[C@@H]1OC(C)=O`, in the data set on HeLa, the EC50 is greater than 100 µg/mL.
As to `CC(=O)OC[C@H]1O[C@@H](n2cc(CI)nn2)[C@H](OC(C)=O)[C@@H](OC(C)=O)[C@@H]1OC(C)=O`, the EC50 with HeLa is 2 µg/mL (≈ 3.71 µM). Also, the T/C in data set [4] is recorded as 195%. The outcome in the data set on Mus musculus [1] was Active. Also, the Activity with Mus musculus [5] was -1.1 g.
`ClCc1cn(Cc2ccccc2)nn1`: the EC50 with HeLa was 18 µg/mL (≈ 86.7 µM).
Same read-out and setting: under `CC(=O)N[C@@H]1[C@@H](OC(C)=O)[C@H](OC(C)=O)[C@@H](COC(C)=O)O[C@H]1n1cc(CCl)nn1` stands 20 µg/mL (≈ 44.8 µM); under `CC(=O)N[C@@H]1[C@@H](OC(C)=O)[C@H](OC(C)=O)[C@@H](COC(C)=O)O[C@H]1n1nncc1CCl`, 25 µg/mL (≈ 55.9 µM); under `CC(=O)N[C@@H]1[C@@H](OC(C)=O)[C@H](OC(C)=O)[C@@H](COC(C)=O)O[C@H]1n1cc(CO)nn1`, greater than 100 µg/mL.
